Reference: ChEMBL document CHEMBL2406979, “Antitumor activity of 2-hydroxycinnamaldehyde for human colon cancer cells through suppression of β-catenin signaling” (J Nat Prod, 2013)
Calls of active or inactive are those of the source. No cut-off for these calls is given here.

Test system: HEK293
Assay: Inhibition of Wnt/beta-catenin (unknown origin) signaling pathway expressed in HEK293 cells assessed as inhibition of TCF4 transcriptional activity at 5 to 40 uM after 24 hrs by TOPflash reporter gene assay
Type: cell-based
Conditions: Homo sapiens
Summary of the method: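 HEK293 cells seeded at 1.5 × 10^4 per well and cotransfected (Lipofectamine 2000) with TOPflash luciferase reporter 0.1 μg, Renilla 0.005 μg for normalization, pcDNA β-catenin 0.02 μg and TCF4 expression vector 0.004 μg to activate Wnt; 24 h later treated with compound or solvent for 24 h; dual luciferase read-out, Renilla-normalized, relative to vehicle; triplicate.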

Q: `O=C/C=C/c1ccccc1` was tested. Which inhibition did it give?
A: Active
